# From PubChem
# An excerpt weighted towards active compounds, which were near 3.2% of everything screened.
# GPR7 antag: blocks human GPR7 receptor signaling | P48145 | GPR7-expressing cells, fluorescence antagonist assay | inhibition, % at 4.4 µM | 290,000 compounds, 1.1% hits; in the data active = inhibition above about 16%, passing the limit was not always enough;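 note: cells stimulated with the agonist NPW; 0% = agonist with vehicle and 100% = vehicle without agonist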
# Target sequence (P48145 whole entry, looked up): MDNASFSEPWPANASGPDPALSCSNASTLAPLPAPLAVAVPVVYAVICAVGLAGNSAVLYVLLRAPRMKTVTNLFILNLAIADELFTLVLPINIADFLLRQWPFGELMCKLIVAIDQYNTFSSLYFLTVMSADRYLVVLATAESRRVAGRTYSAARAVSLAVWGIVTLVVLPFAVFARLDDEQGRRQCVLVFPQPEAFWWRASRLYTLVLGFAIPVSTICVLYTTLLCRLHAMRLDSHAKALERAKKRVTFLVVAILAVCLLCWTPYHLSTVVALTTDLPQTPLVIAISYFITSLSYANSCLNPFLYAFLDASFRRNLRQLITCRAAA
# TRPML3 agonist: human mucolipin-3 channel agonism. 220,000 compounds, 0.29% hits. activation, % at 3 µM. AID 1448. HEK293 TRPML3-YFP, Fluo-8 calcium fluorescence; 100% = the carbachol control signal;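 active = activation above its plate's cutoff, the mean activation of the plate's test wells plus 3 SD, cut at about 12% in these data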;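 note: 0% = DMSO only wells and 100% = carbachol wells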
#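 system = HEK293 cells stably carrying human TRPML3-YFP | doses = one concentration, 3 µM nominal, 0.3% DMSO | timing = dye loading 1 h 37 °C then 30 min ambient, 125 s read | detection = Fluo-8 calcium dye fluorescence, ex 470-495, em 515-575 nm | benchmarks = high control carbachol 87 µM, low control DMSO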
# TRPN1 ag: agonists of zebrafish TRPN1 channel; AID 1424; activation, % at 3 µM; HEK293 zebrafish TRPN1-YFP, Fluo-8 calcium fluorescence; 100% = response to 87 µM carbachol; 220,000 compounds, 0.18% hits;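 active = activation above its plate's cutoff, the mean activation of test wells on that plate plus 3 SD, cut at about 19% in these data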;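 note: 0% = DMSO alone and 100% = 87 µM carbachol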
#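 Material: zebrafish TRPN1-YFP in HEK293 cells. Doses: one dose of 3 µM, 0.3% DMSO. Incubation: dye 1 h 37 °C plus 30 min RT. Measured by: intracellular calcium fluorescence with Fluo-8.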
# OX1R antag-1: blocks the human orexin 1 receptor; O43613; CHO/OX1R cells, Fluo-8 calcium fluorescence, orexin A; inhibition, % at 5 µM; 330,000 compounds, 0.43% hits; AID 434989;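 active = inhibition above its plate's threshold, mean inhibition of all tested compounds on the plate plus 3 SD, cut at about 37% in these data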;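 note: 0% = orexin A challenge wells and 100% = SB-334867-A antagonist wells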
# OX1R antag-2: blocks the human orexin 1 receptor | OX1R-expressing cells, FRET antagonist read-out | 330,000 compounds, 1.8% hits | AID 485270 | inhibition, % at 6.6 µM; in the data active = inhibition mostly above about 38%, no sharp cut-off; inactive = mostly below about 40%;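 note: 0% = agonist challenge alone and 100% = reference antagonist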
# CHO parental Ca: counter-screen for OX1R antagonists: effect in parental CHO cells. inhibition, % at 5.6 µM. 330,000 compounds, 0.63% hits. parental CHO-K1, ATP-induced calcium, Fluo-8 fluorescence;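 active = inhibition above that plate's mean sample inhibition plus 3 SD, cut at about 26% in these data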;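 note: 0% = ATP-challenged DMSO wells and 100% = DMSO wells without ATP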
#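 Measured by: calcium-sensitive Fluo-8 fluorescence / Test system: CHO parental line / Controls: ATP-challenged DMSO wells low, unchallenged DMSO wells high / Measure: % inhibition / Compound: single nominal dose of 5.6 µM per compound / Replicates: single well per compound, no replicates / Reagent: ATP as calcium-mobilizing challenge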
# GPR7 antag cf: confirmation of human GPR7 antagonists | shares compounds with GPR7 antag | GPR7-expressing cells, calcium fluorescence antagonist mode | inhibition, % at 4.4 µM | 2,400 compounds, 52% hits | AID 1952; in the data active = inhibition above about 24%;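 note: stimulated with the GPR7 agonist NPW; 0% = agonist plus vehicle and 100% = vehicle alone without agonist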
# MCHR1 antag: antagonizes human MCHR1, a GPR7 antagonist counter-screen; shares compounds with GPR7 antag; MCHR1-expressing cells, fluorescence antagonist assay; inhibition, % at 4.4 µM; 2,400 compounds, 62% hits; AID 2148; in the data active = inhibition above about 22%;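 note: 0% = vehicle with agonist and 100% = vehicle without agonist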
# An asterisk follows results filed as active; x = no result given.
SMILES,GPR7 antag,TRPML3 agonist,TRPN1 ag,OX1R antag-1,OX1R antag-2,CHO parental Ca,GPR7 antag cf,MCHR1 antag
CCCS(=O)(=O)c1ccc(COC(=O)Cc2ccc([N+](=O)[O-])cc2)cc1,28*,x,x,-8,24,4,25*,25*
COc1cccc(NC(=S)NC(=O)/C=C/c2ccc(F)cc2)c1,6,x,x,-17,9,-6,x,x
CCOC(=O)C1=C(COC(=O)c2ccccc2OC(F)F)NC(=O)NC1C (stereo unspecified),x,x,x,-29,4,-10,x,x
CCOC(=O)CSc1nnc2c3ccccc3n(C)c2n1,-3,x,x,-14,16,-13,x,x
O=C(Cc1cccs1)N(c1ccc(F)cc1)C1(C(=O)NC2CCCCC2)CCCC1,-2,0,-2,-44,37,-26,x,x
COc1ccc(Cc2nc3ccc(C(=O)NCCc4ccccn4)cc3o2)cc1OC,22*,x,x,-15,18,-1,1,14
CCc1ccc(NC(=O)c2nc(S(=O)(=O)Cc3ccccc3)ncc2Cl)cc1,56*,x,x,63*,24,57*,88*,103*
O=[N+]([O-])c1ccc(Oc2cnc3ccccc3n2)cc1,3,-1,0,-25,19,-6,x,x
Clc1ccc(OCCCNCc2ccccc2)c(Br)c1,26*,2,0,9,-7,-5,40*,54*
O=C(CCC1CC(=O)Nc2ccccc21)NCc1ccc(F)cc1 (stereo unspecified),33*,0,1,8,-1,-9,12,23*
O=C(NCC(O)CO)c1ccc2[nH]c3ccccc3c2c1 (stereo unspecified),26*,1,0,11,27,3,0,15
O=C(COc1ccc2ccccc2c1Br)Nc1cccnc1,20,x,x,-6,1,-14,x,x
CCCOc1ccc(C(=O)NNC(=S)NC(=O)c2cccs2)cc1,52*,x,x,70*,-7,64*,42*,37*
O=C(NCc1cc([N+](=O)[O-])ccc1O)c1cc(-c2ccncc2)nc2ccccc12,-13,x,x,-10,53,-15,x,x
CCCNC(=O)c1nnsc1S(=O)(=O)c1ccc(Cl)cc1,35*,5,0,x,x,x,79*,102*
N#CCOC(=O)[C@H](Cc1c[nH]c2ccccc12)NS(=O)(=O)c1ccc(Cl)cc1,43*,x,x,19,-10,14,49*,33*
CC1CN(CC(O)COC(c2ccc(Cl)cc2)c2ccc(Cl)cc2)CC(C)O1 (stereo unspecified),21*,1,0,-26,13,4,9,40*
C[C@@H]1CN([C@@H](C)CO)C(=O)c2cc(NS(=O)(=O)c3cccs3)ccc2O[C@H]1CN(C)Cc1ccc(C(F)(F)F)cc1,x,x,x,-15,5,-24,x,x
COc1ccc(C)c2sc(N(CCN(C)C)C(=O)/C=C/c3cccs3)nc12,29*,x,x,-7,8,-6,38*,38*
Cc1ccc(CN2C(=O)N/C(=C\c3ccc(N4CCOCC4)cc3)C2=O)cc1,0,1,-1,-19,15,-15,x,x
O=C(Nc1ccc(Br)cc1)Nc1ccccc1Cl,73*,7,12,1,22,26,79*,63*
Cn1cc([N+](=O)[O-])c(C(=O)NCC(=O)O)n1,-3,1,2,-2,24,11,x,x
O=C(Nc1ccccc1)Nc1ccc(Cl)c([N+](=O)[O-])c1,26*,9,15,5,33,10,58*,65*
CCOC(=O)c1cc2c(=O)n3cccc(C)c3nc2n(CCCOC)c1=NC(=O)c1cccnc1,-4,0,2,-30,42,-18,x,x
